According to paper PMC2748767 (Journal of medicinal chemistry, 2009):

How the values were obtained:
[1] = test system: thymidine kinase-deficient (TK-) HSV-1 KOS strain resistant to ACV (ACVr); assay: Anti-TK-deficient HSV-1; type: cell-based; details: versus HSV-1 and HSV-2
HIV-1 X4LAI.04 = assay: Anti-HIV-1 assay in MT-4 cell cultures; type: cell-based; details: HIV-1 X4LAI.04 in MT-4 cells, 3 days, 50% suppression of p24 production
CEM cells = assay: Cytostatic activity in CEM cells; type: cell-based; details: Homo sapiens, CCRF-CEM, read-out: Cytostatic activity IC50 CEM
[2] = Hydrolysis of ProTides in crude CEM cell extracts; type: in vitro ADME, human; details: 10 μM, 37 °C; for conversion in CEM cell extracts: within one hour of incubation
Method in brief: (§1)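 Exponentially growing CEM cells were washed twice in PBS, resuspended in PBS and sonicated. The extract was cleared by centrifugation (10 min, 15,000 rpm) and frozen at -20 °C. Test compound (10 μM) was incubated in crude extract at 37 °C for 30, 60 and 120 min. Aliquots were quenched in cold methanol and centrifuged, and supernatants went to reverse-phase C18 HPLC. Results are given as percent disappearance of intact parent.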

[3] = Hydrolysis of ProTides in tonsil extracts; type: in vitro ADME, human; details: data not shown
Method in brief: as §1, with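 “Tonsil tissues” for “Exponentially growing CEM cells”, “homogenised mechanically.” for “sonicated.”, “HPLC to separate parent from hydrolysis products.” for “HPLC. Results are given as percent disappearance of intact parent.”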

carboxypeptidase Y = carboxypeptidase Y (Saccharomyces cerevisiae, UniProt P00729); assay: Carboxypeptidase Y-mediated cleavage monitored by 31P-NMR; type: in vitro ADME; details: for conversion by carboxypeptidase Y (in words): d6-acetone and trizma buffer pH 7.6, 31P-NMR; for half-life: yeast, carboxypeptidase Y (isolated enzyme), pH 7.6
Method in brief: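 Test compound was dissolved in d6-acetone plus trizma buffer (pH 7.6). A 31P-NMR blank spectrum was recorded for each sample before carboxypeptidase Y was added, and conversion was then followed by 31P-NMR.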

[4] = Stability in human serum monitored by 31P-NMR; type: in vitro ADME; details: after 12 h, 37 °C, DMSO/D2O
[5] = Stability in pH 1.0 buffer monitored by 31P-NMR; type: physicochemical

Sequence of carboxypeptidase Y (P00729 112-532): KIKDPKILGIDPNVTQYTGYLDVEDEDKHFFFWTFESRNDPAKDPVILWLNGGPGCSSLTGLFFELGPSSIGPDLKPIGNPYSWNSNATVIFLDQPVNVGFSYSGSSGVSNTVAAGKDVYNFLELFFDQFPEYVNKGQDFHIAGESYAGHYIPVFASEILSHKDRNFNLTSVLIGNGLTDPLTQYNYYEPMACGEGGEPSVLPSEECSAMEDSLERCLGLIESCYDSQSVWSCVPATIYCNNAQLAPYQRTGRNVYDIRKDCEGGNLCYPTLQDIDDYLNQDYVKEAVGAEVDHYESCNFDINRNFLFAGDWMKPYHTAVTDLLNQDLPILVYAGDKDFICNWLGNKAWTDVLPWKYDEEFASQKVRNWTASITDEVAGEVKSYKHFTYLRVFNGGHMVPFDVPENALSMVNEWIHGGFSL

Nc1nc2c(ncn2COCCO)c(=O)[nH]1 [ACV (1), acyclovir]
loss of activity against thymidine kinase-deficient HSV-1 [1]: > 100 fold
Antiviral Activity EC50 HIV-1 MT4 (HIV-1 X4LAI.04): inactive

C[C@H](NP(=O)(OCCOCn1cnc2c(=O)[nH]c(N)nc21)Oc1cccc2ccccc12)C(=O)OCc1ccccc1 (stereo partly drawn) [Compound 2, acyclovir-[1-naphthyl(benzoxy-L-alaninyl)] phosphate]
IC50 (CEM cells): 17 µM

CCCOC(=O)[C@H](C)NP(=O)(OCCOCn1cnc2c(=O)[nH]c(N)nc21)Oc1cccc2ccccc12 (some centres unmarked) [Compound 3]
IC50 (CEM cells): 22 µM

COC(=O)[C@H](C)NP(=O)(OCCOCn1cnc2c(=O)[nH]c(N)nc21)Oc1cccc2ccccc12 (some centres unmarked) [Compound 4]
IC50 (CEM cells): 57 µM
conversion in CEM cell extracts [2]: 65%
hydrolysis in tonsil extracts (in words) [3]: efficiently hydrolyse

C[C@H](NP(=O)(OCCOCn1cnc2c(=O)[nH]c(N)nc21)Oc1cccc2ccccc12)C(=O)OC(C)(C)C (some centres unmarked) [Compound 6]
conversion by carboxypeptidase Y (in words) (carboxypeptidase Y): no conversion at all
stability in CEM cell extracts (in words) ([2]; after a 120 min-incubation period): entirely stable

COC(=O)[C@H](C)NP(=O)(OCCOCn1cnc2c(=O)[nH]c(N)nc21)Oc1ccccc1 (some centres unmarked) [Compound 8]
IC50 (CEM cells): 67 ± 7.8 µM

C[C@H](NP(=O)(OCCOCn1cnc2c(=O)[nH]c(N)nc21)Oc1ccccc1)C(=O)OCc1ccccc1 (some centres unmarked) [Compound 9]
half-life (carboxypeptidase Y): 0.283 h
conversion in CEM cell extracts [2]: > 95%
hydrolysis in tonsil extracts (in words) [3]: efficiently hydrolyse
compound still present in human serum [4]: 56%
half-life [5]: 11 h

CC(C)OC(=O)[C@H](C)NP(=O)(OCCOCn1cnc2c(=O)[nH]c(N)nc21)Oc1ccccc1 (some centres unmarked) [Compound 10]
times slower conversion by carboxypeptidase Y than 9 (carboxypeptidase Y; ratio of half-lives versus compound 9): ca. 150 times
half-life (carboxypeptidase Y): 46 h

Nc1nc2c(ncn2COCCOP(=O)(NC(Cc2ccccc2)C(=O)OCc2ccccc2)Oc2ccccc2)c(=O)[nH]1 (centres unmarked) [Compound 15]
IC50 (CEM cells): 42 µM

COC(=O)[C@@H](NP(=O)(OCCOCn1cnc2c(=O)[nH]c(N)nc21)Oc1cccc2ccccc12)C(C)C (some centres unmarked) [Compound 17]
half-life (carboxypeptidase Y): 72 h

COC(=O)[C@H](NP(=O)(OCCOCn1cnc2c(=O)[nH]c(N)nc21)Oc1cccc2ccccc12)C(C)C (some centres unmarked) [Compound 19]
conversion by carboxypeptidase Y (in words) (carboxypeptidase Y): not processed
